Measurements from ChEMBL document CHEMBL1149694, “5-(3-Cyclopentyl-2-thioxo-2,3-dihydro-1H-benzimidazol-5-yl)-1-methyl-1H-pyrrole-2-carbonitrile: A novel, highly potent, selective, and orally active non-steroidal progesterone receptor agonist” (Bioorg Med Chem, 2007).
Calls of active or inactive are those of the source. The calls are words filed in the database; no cut-off is given here.

How the values were obtained:
Progesterone receptor [1] = target: T1, Progesterone receptor (Homo sapiens, UniProt P06401); test: (§1) Agonist activity at progesterone receptor expressed in T47D cells by alkaline phosphatase assay; assay type: functional, cell-based
T1 sequence (P06401 whole entry): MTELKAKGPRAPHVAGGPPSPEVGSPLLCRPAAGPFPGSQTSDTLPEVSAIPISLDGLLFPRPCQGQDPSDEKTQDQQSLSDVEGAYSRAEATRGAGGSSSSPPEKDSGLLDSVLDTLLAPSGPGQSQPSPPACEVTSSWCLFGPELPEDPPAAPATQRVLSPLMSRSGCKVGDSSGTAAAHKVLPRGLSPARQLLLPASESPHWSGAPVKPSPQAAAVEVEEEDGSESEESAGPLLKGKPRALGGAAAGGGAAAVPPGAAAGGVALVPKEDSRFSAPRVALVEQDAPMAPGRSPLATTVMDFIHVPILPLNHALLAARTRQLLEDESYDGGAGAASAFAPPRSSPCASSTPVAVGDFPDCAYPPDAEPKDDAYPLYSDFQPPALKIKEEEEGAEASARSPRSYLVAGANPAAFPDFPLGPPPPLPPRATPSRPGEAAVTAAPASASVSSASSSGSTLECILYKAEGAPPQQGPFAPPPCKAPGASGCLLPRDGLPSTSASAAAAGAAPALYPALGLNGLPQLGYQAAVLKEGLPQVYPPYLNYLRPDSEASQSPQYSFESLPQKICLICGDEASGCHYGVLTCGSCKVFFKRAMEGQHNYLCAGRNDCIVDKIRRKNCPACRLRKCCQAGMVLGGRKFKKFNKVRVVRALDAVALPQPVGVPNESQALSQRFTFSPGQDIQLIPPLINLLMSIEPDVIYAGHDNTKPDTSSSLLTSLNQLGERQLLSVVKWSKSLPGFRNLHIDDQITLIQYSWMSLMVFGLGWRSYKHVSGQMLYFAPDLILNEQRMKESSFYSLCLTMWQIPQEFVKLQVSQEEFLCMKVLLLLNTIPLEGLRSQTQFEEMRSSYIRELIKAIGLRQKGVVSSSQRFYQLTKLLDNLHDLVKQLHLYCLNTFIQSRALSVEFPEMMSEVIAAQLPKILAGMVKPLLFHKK
Method in brief: (§2)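 Human T47D breast carcinoma cells; alkaline phosphatase activity measured. EC50 is the concentration giving 50% effect; efficacy shown in parentheses. Average of at least duplicate determinations.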

[2] = target: T2, Progesterone receptor (Homo sapiens) (UniProt P06401); test: (§3) Antagonist activity at progesterone receptor expressed in T47D cells assessed as inhibition of progesterone-induced alkaline phosphatase activity; assay type: functional, cell-based; settings: for inhibition: concentration not given here
T2 sequence (whole entry): T1 sequence (P06401 whole entry)
Method in brief: (§4)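 Human T47D breast carcinoma cells stimulated with 1 nM progesterone; compound inhibition of induced alkaline phosphatase activity. IC50 is 50% inhibition. Average of at least duplicate determinations.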

[3] = target: T2, Progesterone receptor (Homo sapiens); test: Agonist activity at progesterone receptor expressed in T47D cells relative to progesterone; assay type: functional, cell-based
Method in brief: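 Human T47D breast carcinoma cells; agonist mode; read-out is alkaline phosphatase activity; values are the average of at least duplicate determinations.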

Progesterone receptor [4] = target: T1, Progesterone receptor; test: Binding affinity to cytosolic PR in T47D cells by competition binding assay; assay type: cell-based
Glucocorticoid receptor [5] = target: T3, Glucocorticoid receptor (Homo sapiens, UniProt P04150); test: Agonist activity at glucocorticoid receptor expressed in L929 cells by HRE-tk luciferase assay
T3 sequence (P04150 whole entry): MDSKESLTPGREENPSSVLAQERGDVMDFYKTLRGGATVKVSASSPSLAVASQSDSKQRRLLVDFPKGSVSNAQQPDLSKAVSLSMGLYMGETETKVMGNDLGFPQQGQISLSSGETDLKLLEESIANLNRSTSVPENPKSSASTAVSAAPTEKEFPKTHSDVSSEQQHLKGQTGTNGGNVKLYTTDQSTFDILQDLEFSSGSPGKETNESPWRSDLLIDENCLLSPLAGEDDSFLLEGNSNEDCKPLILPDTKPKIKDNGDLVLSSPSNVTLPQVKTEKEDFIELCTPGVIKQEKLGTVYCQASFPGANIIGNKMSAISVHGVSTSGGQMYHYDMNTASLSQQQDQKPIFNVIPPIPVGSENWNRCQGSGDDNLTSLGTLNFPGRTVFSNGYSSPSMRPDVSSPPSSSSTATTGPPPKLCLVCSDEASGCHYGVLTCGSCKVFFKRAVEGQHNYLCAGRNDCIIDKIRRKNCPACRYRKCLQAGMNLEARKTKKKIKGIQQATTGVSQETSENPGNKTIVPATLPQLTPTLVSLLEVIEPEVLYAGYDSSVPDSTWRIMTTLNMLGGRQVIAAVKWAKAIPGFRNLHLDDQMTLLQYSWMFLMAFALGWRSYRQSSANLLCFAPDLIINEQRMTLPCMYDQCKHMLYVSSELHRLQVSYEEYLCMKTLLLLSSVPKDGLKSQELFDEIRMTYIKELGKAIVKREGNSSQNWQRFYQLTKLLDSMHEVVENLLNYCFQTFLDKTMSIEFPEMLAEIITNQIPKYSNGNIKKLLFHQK

Glucocorticoid receptor [6] = target: T3, Glucocorticoid receptor; test: Antagonist activity at glucocorticoid receptor expressed in L929 cells by HRE-tk luciferase assay
Rattus norvegicus [7] = test: Effect on uterine decidualization in po dosed ovariectomized Sprague-Dawley rat after 7 days; assay type: organism-based; settings: 168 h
Method in brief: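 Ovariectomized mature Sprague–Dawley rats (~60-day-old, 230 g), groups of 4–5, dosed once daily for 7 days by gavage. Half-log dose steps. One uterine horn decidually stimulated; the contralateral horn is the control. Horns weighed about 24 h after the last dose. D-horn/C-horn ratio log-transformed; Huber M-estimator; ANOVA and nonlinear dose–response fitting.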

Rattus norvegicus [8] = test: Effect on estrogen-induced synthesis of complement component C3 in po dosed Sprague-Dawley rat uterus epithelial cells; assay type: functional; settings: Epithelial cell
Method in brief: (§5)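 Adult ovariectomized Sprague–Dawley rats (60-day-old, surgery at least 8 days before dosing), groups of six, acclimated at least 72 h. Compound given once daily for 2 days, by sc injection or oral gavage, in 10% ethanol/corn oil. Ethinyl estradiol given orally on day 2. Uteri taken about 24 h later. C3 mRNA measured by Northern blot, normalized to 28S rRNA. Log-transformed ratios; Huber M-estimator.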

[9] = Clearance in rat at 1 mg/kg, iv; assay type: ADME, organism-based; set-up: dose 1 mg/kg, route intravenous; settings: in vivo
Method in brief: (§6)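 Female rats, single dose of 1 mg/kg given as IV bolus or orally. AUC0–∞, clearance, volume of distribution and terminal half-life taken from the IV arm. Oral exposure gives AUC0–∞; bioavailability from oral versus IV exposure.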

[10] = Volume of distribution in rat at 1 mg/kg, iv; assay type: ADME, organism-based; set-up: dose 1 mg/kg, route intravenous; settings: in vivo; method in brief: as §6
[11] = Terminal half life in rat at 1 mg/kg, iv; assay type: ADME, organism-based; set-up: dose 1 mg/kg, route intravenous; settings: in vivo; method in brief: as §6
[12] = AUC (0 to infinity) in rat at 1 mg/kg, iv; assay type: ADME, organism-based; set-up: time infinity, dose 1 mg/kg, route intravenous; settings: plasma; method in brief: as §6
[13] = AUC (0 to infinity) in rat at 1 mg/kg, po; assay type: ADME, organism-based; set-up: time infinity, dose 1 mg/kg, route oral; settings: plasma; method in brief: as §6
[14] = Bioavailability in rat at 1 mg/kg, po; assay type: ADME, organism-based; settings: in vivo; method in brief: as §6
Cynomolgus monkey = test: Inhibition of ovulation-induced progesterone levels in po dosed cynamologous monkey; assay type: functional, Macaca fascicularis
Method in brief: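 Cynomolgus monkeys dosed orally once daily from day 2 to 28 of the menstrual cycle; vehicle 2% Tween 80/0.5% methylcellulose. Serum progesterone sampled three times weekly until the next menses. Ovulation inferred from the progesterone pattern.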

Androgen receptor [15] = target: T4, Androgen receptor (Homo sapiens, UniProt P10275); test: Agonist activity at androgen receptor expressed in mouse fibroblast L929 cells by HRE-tk luciferase assay
T4 sequence (P10275 whole entry): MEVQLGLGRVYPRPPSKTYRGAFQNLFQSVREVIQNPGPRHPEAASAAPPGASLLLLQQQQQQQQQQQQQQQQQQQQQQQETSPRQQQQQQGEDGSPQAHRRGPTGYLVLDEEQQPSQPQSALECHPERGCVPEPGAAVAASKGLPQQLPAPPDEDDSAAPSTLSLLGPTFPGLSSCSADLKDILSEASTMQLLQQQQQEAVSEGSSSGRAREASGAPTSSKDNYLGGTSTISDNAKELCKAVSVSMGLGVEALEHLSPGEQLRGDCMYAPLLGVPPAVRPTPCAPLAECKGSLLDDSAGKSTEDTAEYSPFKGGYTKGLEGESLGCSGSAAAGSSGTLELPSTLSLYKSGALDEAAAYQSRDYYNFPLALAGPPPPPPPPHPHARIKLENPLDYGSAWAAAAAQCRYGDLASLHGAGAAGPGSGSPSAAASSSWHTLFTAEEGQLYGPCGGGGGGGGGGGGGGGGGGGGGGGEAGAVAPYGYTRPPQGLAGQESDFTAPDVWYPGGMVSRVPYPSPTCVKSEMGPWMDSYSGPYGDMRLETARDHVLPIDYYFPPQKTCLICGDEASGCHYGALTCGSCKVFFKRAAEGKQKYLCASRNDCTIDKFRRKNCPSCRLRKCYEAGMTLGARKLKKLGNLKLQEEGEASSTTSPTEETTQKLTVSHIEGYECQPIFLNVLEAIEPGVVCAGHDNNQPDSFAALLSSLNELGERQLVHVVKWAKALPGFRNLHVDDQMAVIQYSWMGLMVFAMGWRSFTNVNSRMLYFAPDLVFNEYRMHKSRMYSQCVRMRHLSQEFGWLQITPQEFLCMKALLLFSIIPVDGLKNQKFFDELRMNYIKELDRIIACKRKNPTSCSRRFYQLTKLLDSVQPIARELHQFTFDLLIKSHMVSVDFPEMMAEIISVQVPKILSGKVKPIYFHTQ

Androgen receptor [16] = target: T4, Androgen receptor; test: Antagonist activity at androgen receptor expressed in mouse fibroblast L929 cells by HRE-tk luciferase assay
Rattus norvegicus [17] = test: Effect on estrogen-induced synthesis of complement component C3 in sc dosed Sprague-Dawley rat uterus epithelial cells; assay type: functional, Epithelial cell; method in brief: as §5
Progesterone receptor [18] = target: T1, Progesterone receptor; test: as §3; assay type: functional, cell-based; method in brief: as §4
[19] = target: T2, Progesterone receptor (Homo sapiens); test: as §1; assay type: functional, cell-based; method in brief: as §2

Row | SMILES | EC50 (Progesterone receptor [1]) [nM] | Activity [2] | Efficacy [3] [%] | also measured
1 | CCC(CC)n1c(=S)[nH]c2ccc(-c3ccc(C#N)n3C)cc21 | 1 | inactive | 70 | –
2 | Cn1c(C#N)ccc1-c1ccc2[nH]c(=S)n(C3CCCC3)c2c1 | 0.1 | inactive | 75 | IC50 (Progesterone receptor [4]): 0.4 nM; EC50 (Glucocorticoid receptor [5]): > 10000 nM; IC50 (Glucocorticoid receptor [6]): 99 nM; ED50 (Rattus norvegicus [7]): 0.02 mg/kg; ED50 (Rattus norvegicus [8]): 0.003 mg/kg; clearance [9]: 25 mL/min/kg; Vd [10]: 7.6 L/kg; half-life [11]: 4.4 h; AUC(0-inf) [12]: 680 ng·h/mL; AUC(0-inf) [13]: 480 ng·h/mL; bioavailability [14]: 71%; ED100 (Cynomolgus monkey): 0.03 mg/kg; EC50 (Androgen receptor [15]): > 10000 nM; IC50 (Androgen receptor [16]): 1000 nM
3 | N#Cc1cc(F)cc(-c2ccc3[nH]c(=S)n(C4CCC4)c3c2)c1 | 2.7 | inactive | 60 | –
4 | Cn1c(C#N)ccc1-c1ccc2[nH]c(=O)n(C3CCCC3)c2c1 | > 3000 | – | – | IC50 (Progesterone receptor [4]): 26.2 nM
5 | CC(=O)[C@H]1CC[C@H]2[C@@H]3CCC4=CC(=O)CC[C@]4(C)[C@H]3CC[C@]12C [PROGESTERONE] | – | inactive | – | –
6 | Fc1ccc(-c2ccc3[nH]c(=S)n(C4CCCC4)c3c2)cc1Cl | 49.3 | inactive | 55 | –
7 | CC(=O)O[C@]1(C(C)=O)CC[C@H]2[C@@H]3C[C@H](C)C4=CC(=O)CC[C@]4(C)[C@H]3CC[C@@]21C [MEDROXYPROGESTERONE ACETATE] | – | inactive | – | ED5 (Rattus norvegicus [17]): 0.03 mg/kg
8 | CCC(CC)n1c(=O)[nH]c2ccc(-c3ccc(C#N)n3C)cc21 | > 3000 | – | – | IC50 (Progesterone receptor [18]): 11.7 nM
9 | Cn1c(C#N)ccc1-c1ccc2[nH]c(=O)n(C3CCC3)c2c1 | > 3000 | – | – | –
10 | CCC(CC)n1c(=S)[nH]c2ccc(-c3ccc(F)c(Cl)c3)cc21 | – | – | – | Activity [19]: inactive; inhibition [2]: 60%; IC50 (Progesterone receptor [18]): 33.7 nM
11 | Cn1c(C#N)ccc1-c1ccc2[nH]c(=S)n(C3CCC3)c2c1 | 0.5 | inactive | 70 | –
12 | Cn1c(C#N)ccc1-c1ccc2c(c1)C(C)(C)OC(=S)N2 [TANAPROGET] | – | – | – | ED100 (Cynomolgus monkey): 0.01 mg/kg
13 | Fc1ccc(-c2ccc3[nH]c(=S)n(C4CCCC4)c3c2)cc1F | 62.5 | inactive | 75 | –
14 | CCC(CC)n1c(=S)[nH]c2ccc(-c3cc(F)cc(C#N)c3)cc21 | 270 | – | 70 | inhibition [2]: 50%; IC50 (Progesterone receptor [18]): 3.6 nM
